Reference: ChEMBL document CHEMBL2157885, “Synthesis of 1,5-diarylhaloimidazole analogs and their inhibitory activities against PGE₂ production from LPS-treated RAW 264.7 cells” (Bioorg Med Chem, 2012)

Columns and labels:
[1] = target: T1, Prostaglandin G/H synthase 2 (Mus musculus, UniProt Q05769); assay: Inhibition of COX-2-induced PGE2 production in LPS-stimulated mouse Raw 264.7 cells preincubated for 1 hr before LPS challenge measured after 24 hrs by ELISA
T1 sequence (Q05769 whole entry): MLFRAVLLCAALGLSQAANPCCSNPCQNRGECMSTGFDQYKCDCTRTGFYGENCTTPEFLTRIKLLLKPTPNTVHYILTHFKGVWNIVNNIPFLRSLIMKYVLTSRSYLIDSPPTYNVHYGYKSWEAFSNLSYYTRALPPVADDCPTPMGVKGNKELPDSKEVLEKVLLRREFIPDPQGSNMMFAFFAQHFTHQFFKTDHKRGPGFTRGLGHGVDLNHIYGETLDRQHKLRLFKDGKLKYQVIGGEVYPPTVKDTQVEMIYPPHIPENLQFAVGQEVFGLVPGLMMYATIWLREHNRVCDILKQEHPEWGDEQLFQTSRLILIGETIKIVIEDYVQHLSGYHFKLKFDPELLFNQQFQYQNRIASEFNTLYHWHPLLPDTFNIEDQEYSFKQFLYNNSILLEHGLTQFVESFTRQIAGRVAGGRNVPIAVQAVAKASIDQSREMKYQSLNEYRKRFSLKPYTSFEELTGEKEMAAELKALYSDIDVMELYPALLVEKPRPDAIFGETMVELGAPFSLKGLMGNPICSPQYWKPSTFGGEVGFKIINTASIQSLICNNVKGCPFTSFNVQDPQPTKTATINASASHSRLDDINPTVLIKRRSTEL
Summary of the method: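 RAW 264.7 cells (ATCC), cultured in DMEM with 10% FBS and 1% antibiotics at 37 °C under 5% CO₂, seeded at 2 × 10⁵ cells/well. 1 h compound pre-incubation preceded LPS addition and 24 h incubation. Medium PGE₂ quantified by ELISA; IC₅₀ reported from inhibition relative to basal and LPS-only controls.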

RAW264.7 [2] = assay: Cytotoxicity against LPS-stimulated mouse RAW264.7 cells by MTT assay; assay type: cell-based
Summary of the method: (§1)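 Viability of ATCC RAW 264.7 cells, grown in DMEM with 10% FBS and 1% antibiotics at 37 °C under 5% CO₂, read by MTT assay with or without LPS at the compound concentrations used for the PGE₂ assay.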

RAW264.7 [3] = assay: Cytotoxicity against mouse RAW264.7 cells by MTT assay; assay type: cell-based; summary of the method: as §1
[4] = target: T2, Prostaglandin G/H synthase 2 (Mus musculus) (UniProt Q05769); assay: Inhibition of COX-2-induced PGE2 production in LPS-stimulated mouse Raw 264.7 cells at 10 uM preincubated for 1 hr before LPS challenge measured after 24 hrs by ELISA
T2 sequence (whole entry): T1 sequence (Q05769 whole entry)
Summary of the method: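 ATCC RAW 264.7 cells in DMEM with 10% FBS and 1% antibiotics, 37 °C, 5% CO₂, seeded at 2 × 10⁵ cells/well. Compound pre-incubated 1 h, then LPS added, 24 h further. PGE₂ in medium measured by ELISA. % inhibition = 100 × [1 − (treated + LPS − basal)/(LPS only − basal)]. Arithmetic means, n = 3.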

[5] = Lipophilicity, log P of the compound; assay type: physicochemical; conditions: octanol/water
[6] = Dissociation constant, pKa of the compound; assay type: physicochemical

| SMILES | IC50 [1] [nM] | Activity (RAW264.7 [2]) | Activity (RAW264.7 [3]) | inhibition [4] [%] | logP [5] | pKa [6] |
| --- | --- | --- | --- | --- | --- | --- |
| CS(=O)(=O)c1ccc(-c2cncn2-c2ccc(F)cc2F)cc1 | 6520 | Non-toxic | Non-toxic | 84 | – | – |
| CS(=O)(=O)c1ccc(-c2c(Cl)nc(Cl)n2-c2ccc(F)cc2F)cc1 | 550 | Non-toxic | Non-toxic | 98 | 3.64 | 1.07 |
| CS(=O)(=O)c1ccc(-c2cncn2-c2ccc(F)c(F)c2)cc1 | – | Non-toxic | Non-toxic | – | – | – |
| CS(=O)(=O)c1ccc(-c2cnc(I)n2-c2ccc(F)c(F)c2)cc1 | – | Non-toxic | Non-toxic | 90 | 3.88 | – |
| CS(=O)(=O)c1ccc(-c2cnc(Br)n2-c2ccc(F)c(F)c2)cc1 | 580 | Non-toxic | Non-toxic | 99 | 3.7 | 4.05 |
| CS(=O)(=O)c1ccc(-c2c(Cl)ncn2-c2ccc(F)c(F)c2)cc1 | – | Non-toxic | Non-toxic | 56 | – | – |
| CS(=O)(=O)c1ccc(-c2c(Br)nc(Br)n2-c2ccc(F)cc2F)cc1 | – | Non-toxic | Non-toxic | 15 | 4.64 | – |
| CS(=O)(=O)c1ccc(-c2cnc(Cl)n2-c2ccc(F)cc2F)cc1 | – | Non-toxic | Non-toxic | 42 | – | – |
| CS(=O)(=O)c1ccc(-c2c(Cl)nc(Cl)n2-c2ccc(F)c(F)c2)cc1 | – | Non-toxic | Non-toxic | 81 | 4.44 | – |
| CS(=O)(=O)c1ccc(-c2c(Br)ncn2-c2ccc(F)c(F)c2)cc1 | – | Non-toxic | Non-toxic | 7 | 3.72 | – |
